Experimental data reported in ChEMBL document CHEMBL4334504 (J Med Chem, 2019).
≈ marks a conversion by molar mass, not a printed value.

Assays:
Clostridioides difficile [1] = assay: Antibacterial activity against Clostridium difficile VPI 10463 ATCC 43255 assessed as bacterial growth inhibition incubated for 48 hrs under anaerobic condition by CLSI protocol based assay; assay type: functional; details: ATCC 43255 VPI 10463, 48 h
Outline: (§1)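 Broth microdilution following CLSI guidance. Strains pre-grown anaerobically on BHIS agar (BHI plus yeast extract, vitamin K1, hemin) at 37 °C for 48 h. ~10^5 CFU/mL in BHIS broth added to serial compound dilutions. Incubated anaerobically at 37 °C for 48 h. MIC is the lowest concentration showing visible growth inhibition.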

Clostridioides difficile [2] = assay: Antibacterial activity against Clostridium difficile 4118 ATCC BAA 1870 assessed as bacterial growth inhibition incubated for 48 hrs under anaerobic condition by CLSI protocol-based assay; assay type: functional; details: 4118 ATCC BAA 1870, 48 h; outline: as §1

SMILES	MIC (Clostridioides difficile [1]) [µM]	MIC (Clostridioides difficile [2]) [µM]
Cc1nc2ccoc2c(=O)[nH]1	> 852	> 852
Cc1nc2c([N+](=O)[O-])csc2c(=O)n1CC(=O)N1CCN(C)CC1	91 (≈ 32 µg/mL)	91 (≈ 32 µg/mL)
O=c1[nH]c(/C=C/c2cccc(F)c2)nc2c([N+](=O)[O-])csc12	13 (≈ 4.12 µg/mL)	13 (≈ 4.12 µg/mL)
O=c1[nH]c(/C=C/c2cccs2)nc2c([N+](=O)[O-])csc12	13 (≈ 3.97 µg/mL)	13 (≈ 3.97 µg/mL)
CCCc1nc2c([N+](=O)[O-])csc2c(=O)[nH]1	67 (≈ 16 µg/mL)	67 (≈ 16 µg/mL)
O=c1[nH]c(/C=C/c2ccccc2)nc2c([N+](=O)[O-])csc12	52 (≈ 15.6 µg/mL)	13 (≈ 3.89 µg/mL)
Cc1nc(Cl)c2scc([N+](=O)[O-])c2n1	34 (≈ 7.81 µg/mL)	17 (≈ 3.9 µg/mL)
Cc1nc2c(N)cccc2c(=O)[nH]1	> 730	> 730
Cc1nc2c([N+](=O)[O-])csc2c(=O)n1CCc1ccccc1	13 (≈ 4.1 µg/mL)	13 (≈ 4.1 µg/mL)
O=c1[nH]c(/C=C/c2ccco2)nc2c([N+](=O)[O-])csc12	27 (≈ 7.81 µg/mL)	27 (≈ 7.81 µg/mL)
O=c1[nH]c(-c2cccc([N+](=O)[O-])c2)nc2c([N+](=O)[O-])csc12	50 (≈ 15.9 µg/mL)	50 (≈ 15.9 µg/mL)
O=c1[nH]c(/C=C/c2ccc([N+](=O)[O-])cc2)nc2c([N+](=O)[O-])csc12	12 (≈ 4.13 µg/mL)	24 (≈ 8.26 µg/mL)
COc1ccc(/C=C/c2nc3c([N+](=O)[O-])csc3c(=O)[nH]2)cc1	12 (≈ 3.95 µg/mL)	12 (≈ 3.95 µg/mL)
Cc1nc(Nc2ccccc2)c2scc([N+](=O)[O-])c2n1	14 (≈ 4.01 µg/mL)	28 (≈ 8.02 µg/mL)
Cc1nc2c(F)cccc2c(=O)[nH]1	> 718	> 718
O=c1[nH]c(/C=C/c2ccc(O)cc2)nc2c([N+](=O)[O-])csc12	13 (≈ 4.1 µg/mL)	26 (≈ 8.2 µg/mL)
O=c1c2scc([N+](=O)[O-])c2nc(/C=C/c2ccc(F)cc2)n1Cc1ccccc1	157 (≈ 64 µg/mL)	157 (≈ 64 µg/mL)
Cc1nc2ncccc2c(=O)[nH]1	> 794	> 794

SMILES	MIC (Clostridioides difficile [1]) [µM]	MIC (Clostridioides difficile [2]) [µM]
O=[N+]([O-])c1csc2c(Cl)nc(/C=C/c3ccc(F)cc3)nc12	95 (≈ 31.9 µg/mL)	95 (≈ 31.9 µg/mL)
Cc1nc2c([N+](=O)[O-])csc2c(=O)n1CC(=O)N1CCOCC1	94 (≈ 31.8 µg/mL)	47 (≈ 15.9 µg/mL)
O=C(O)c1ccc(/C=C/c2nc3c([N+](=O)[O-])csc3c(=O)[nH]2)cc1	184 (≈ 63.2 µg/mL)	46 (≈ 15.8 µg/mL)
Cc1nc2c([N+](=O)[O-])csc2c(=O)n1CC(=O)OC(C)(C)C	98 (≈ 31.9 µg/mL)	49 (≈ 15.9 µg/mL)
COc1ccc(Cn2c(C)nc3c([N+](=O)[O-])csc3c2=O)cc1	24 (≈ 7.95 µg/mL)	24 (≈ 7.95 µg/mL)
Cc1nc2c([N+](=O)[O-])csc2c(=O)n1Cc1ccc(C#N)cc1	50 (≈ 16.3 µg/mL)	25 (≈ 8.16 µg/mL)
CCc1nc2c([N+](=O)[O-])csc2c(=O)[nH]1	35 (≈ 7.88 µg/mL)	35 (≈ 7.88 µg/mL)
CCOC(=O)Cn1c(C)nc2c([N+](=O)[O-])csc2c1=O	54 (≈ 16.1 µg/mL)	54 (≈ 16.1 µg/mL)
Cc1nc2c([N+](=O)[O-])csc2c(=O)n1CC(=O)Nc1ccccc1	23 (≈ 7.92 µg/mL)	46 (≈ 15.8 µg/mL)
N#Cc1ccc(/C=C/c2nc3c([N+](=O)[O-])csc3c(=O)[nH]2)cc1	> 197	> 197
C#Cc1ccc(/C=C/c2nc3c([N+](=O)[O-])csc3c(=O)[nH]2)cc1	12 (≈ 3.88 µg/mL)	6 (≈ 1.94 µg/mL)
Cc1nc2c([N+](=O)[O-])csc2c(=O)n1-c1ccc(-c2ccccc2)cc1	176 (≈ 64 µg/mL)	352 (≈ 128 µg/mL)
Oc1ncnc2ccsc12	840 (≈ 128 µg/mL)	420 (≈ 63.9 µg/mL)
Cc1nc2c([N+](=O)[O-])csc2c(=O)n1Cc1cccc([N+](=O)[O-])c1	23 (≈ 7.97 µg/mL)	23 (≈ 7.97 µg/mL)
Cc1csc2c(O)ncnc12	> 770	> 770
O=c1[nH]cnc2c([N+](=O)[O-])csc12	10 (≈ 1.97 µg/mL)	20 (≈ 3.94 µg/mL)
Cc1nc2c(C)csc2c(=O)[nH]1	> 710	> 710
O=[N+]([O-])c1csc2c(N3CCOCC3)nc(/C=C/c3ccc(F)cc3)nc12	166 (≈ 64.1 µg/mL)	166 (≈ 64.1 µg/mL)
